Experimental data as given in ChEMBL document CHEMBL5344415, “Synthesis and Characterization of Phenylalanine Amides Active against Mycobacterium abscessus and Other Mycobacteria” (J Med Chem, 2023).
Converted amounts (≈) assume the structure as drawn. The source made the active and inactive calls. The rule behind the calls is not given here.

Tests used:
MCF7 = experiment: Cytotoxicity against human MCF7 cells assessed as reduction in cell viability incubated for 72 hrs by SRB assay; format: toxicity, cell-based
HT-29 = experiment: Cytotoxicity against human HT-29 cells assessed as reduction in cell viability incubated for 72 hrs by SRB assay; format: toxicity, cell-based
[1] = Cytotoxicity against mouse NIH3T3 cells assessed as reduction in cell viability incubated for 72 hrs by SRB assay; format: toxicity, cell-based; details: mouse, NIH3T3 cells
[2] = tested on: Mycobacteroides abscessus; experiment: Bactericidal activity against Mycobacterium abscessus ATCC 19977 assessed as reduction in viable bacteria at 6.25 to 12.5 uM incubated for 4 days by microplate dilution assay; format: functional, organism-based; details: dose 6.25-12.5 µM, time 4.0 day
HeLa = experiment: Cytotoxicity against human HeLa cells assessed as reduction in cell viability incubated for 72 hrs by SRB assay; format: toxicity, cell-based
[3] = tested on: Mycobacteroides abscessus; experiment: Antibacterial activity against MMV688845-resistant Mycobacterium abscessus Bamboo 845R-2.1 harboring rpoB/beta subunit P473L mutation assessed as bacterial growth inhibition incubated for 3 days by optical density based analysis; format: functional; details: Bamboo 845R-2.1, 72 h, time 3 day
Procedure, shortened: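 Tenfold-point twofold dilution series in 7H9, final DMSO 1 %. Final ranges typically 50–0.098 or 6.25–0.012 μM. Mid-log culture added to an initial OD₆₀₀ of 0.05 (5*10⁶ CFU/mL). Incubated 3 days at 37 °C with shaking at 110 rpm. Growth taken as OD₆₀₀ on day 3 minus day 0, as % of drug-free wells. MIC₉₀ read visually from the curves. Clarithromycin as control. Two biological replicates, averaged.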

[4] = tested on: Mycobacterium tuberculosis; experiment: Antibacterial activity against Mycobacterium tuberculosis; format: functional
[5] = tested on: Mycobacterium tuberculosis; experiment: Antibacterial activity against Mycobacterium tuberculosis H37Rv ATCC 27294 assessed as bacterial growth inhibition incubated for 7 days in 7H9 medium by optical density based microplate reader analysis; format: functional; details: H37Rv ATCC 27294, 168 h, time 7 day
Procedure, shortened: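 Compounds serially diluted in flat-bottom 96-well plates. Mid-log culture mixed in to a final OD₆₀₀ of 0.05. Sealed plates incubated in humidified boxes at 37 °C for 7 days with shaking at 80 rpm. Turbidity read at 600 nm. MIC₉₀ taken from dose–response curves. Two biological replicates, averaged.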

[6] = Kinetic solubility of compound in PBS at 0.78 to 500 uM measured immediately by nephelometric method; format: physicochemical; details: buffer, dose 0.78-500 µM
Procedure, shortened: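 DMSO stocks prediluted in DMSO, then diluted 1:50 into PBS (2 % DMSO final) and read immediately by nephelometry at 0.78–500 μM; blank-corrected data fitted by segmental regression; quadruplicates from one stock.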

[7] = tested on: Mycobacteroides abscessus; experiment: Antibacterial activity against Mycobacterium abscessus ATCC 19977 expressing tomato RFP infected in human THP-1 cells assessed as bacterial growth inhibition incubated for 4 days in RPMI medium by RFP fluorescence based assay; format: functional; details: ATCC 19977, 96 h, time 4 day
Procedure, shortened: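 RFP M. abscessus washed, moved into RPMI, filtered through 5 µm and opsonised with 10 % human serum for 30 min. THP-1 cells infected at MOI 5:1 with PMA 40 ng/mL for 4 h at 37 °C, then washed. Infected cells (1x10⁵/well) given a ten-point twofold series. Incubated 4 days at 37 °C, 5 % CO₂. Cells PFA-fixed and DAPI-stained. RFP quantified by imaging. Controls were DMSO and 1.5 µM bedaquiline. Duplicate.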

[8] = tested on: Mycolicibacterium smegmatis; experiment: Antibacterial activity against Mycobacterium smegmatis mc2 155 expressing tomato RFP assessed as bacterial growth inhibition incubated for 3 days in 7H9 medium by RFP fluorescence based broth microdilution method; format: functional; details: mc2 155, 72 h, time 3 day
Procedure, shortened: (§1)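 Broth microdilution in 7H9 with 10 % ADS and 0.05 % Tween 80. Twofold nine-point dilution series. Inoculum 5 x 10⁵ cells/mL taken from a mid-log preculture. Incubation at 37 °C, 3 days for M. smegmatis and M. abscessus, 5 days for M. intracellulare. Read-out by RFP fluorescence (ex 544/em 590 nm). Controls were 1 % DMSO and 100 μM amikacin. MIC₉₀ from duplicates, averaged.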

[9] = Stability in mouse plasma at 1 uM measured over 120 mins by HPLC-MS/MS analysis; format: ADME, cell-free; details: 2 h
[10] = Metabolic stability in pooled human liver microsomes assessed as half life at 2 uM measured over 40 mins in presence of NADPH-cofactor system by HPLC-MS/MS analysis; format: ADME, Microsome
Procedure, shortened: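 Pooled mixed-gender human liver microsomes at 0.42 mg protein/mL in 100 mM phosphate pH 7.4 with MgCl₂ and an NADPH-regenerating system. Test compound 2 μM, 1.6 % solvent, at 37 °C. Five time points over 40 min, stopped with acetonitrile, analysed by HPLC-MS/MS. t1/2 from the slope of ln(AUC) versus time. Controls lacked NADPH. Duplicates.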

A-375 = experiment: Cytotoxicity against human A-375 cells assessed as reduction in cell viability incubated for 72 hrs by SRB assay; format: toxicity, cell-based
[11] = tested on: Mycobacteroides abscessus; experiment: Antibacterial activity against Mycobacterium abscessus ATCC 19977 expressing tomato RFP assessed as bacterial growth inhibition incubated for 3 days in 7H9 medium by RFP fluorescence based broth microdilution method; format: functional; details: ATCC 19977, 72 h, time 3 day; procedure, shortened: as §1
A2780 = experiment: Cytotoxicity against human A2780 cells assessed as reduction in cell viability incubated for 72 hrs by SRB assay; format: toxicity, cell-based
[12] = tested on: Mycobacteroides abscessus; experiment: Antibacterial activity against Mycobacterium abscessus ATCC 19977 expressing tomato RFP assessed as bacterial growth inhibition incubated for 3 days in MHII medium by RFP fluorescence based broth microdilution method; format: functional; details: ATCC 19977, 72 h, time 3 day
Procedure, shortened: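 Broth microdilution in MHII broth with 0.05 % Tween 80, against the RFP-expressing strain. Twofold nine-point dilution series. Inoculum 5 x 10⁵ cells/mL from a mid-log preculture. Incubated 3 days at 37 °C. Read-out by RFP fluorescence (ex 544/em 590 nm). Controls were 1 % DMSO and 100 μM amikacin. MIC₉₀ from duplicates, averaged.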

[13] = tested on: Mycobacteroides abscessus; experiment: Bactericidal activity against Mycobacterium abscessus ATCC 19977 assessed as reduction in viable bacteria incubated for 4 days by microplate dilution assay; format: functional; details: time 4 day
[14] = tested on: Mycobacterium intracellulare; experiment: Antibacterial activity against Mycobacterium intracellulare ATCC 35761 expressing tomato RFP assessed as bacterial growth inhibition incubated for 5 days in 7H9 medium by RFP fluorescence based broth microdilution method; format: functional; details: ATCC 35761, 120 h, time 5 day; procedure, shortened: as §1
[15] = tested on: Mycobacteroides abscessus; experiment: Antibacterial activity against Mycobacterium abscessus; format: functional
[16] = Stability in human plasma at 1 uM measured over 120 mins by HPLC-MS/MS analysis; format: ADME, cell-free; details: 2 h
[17] = tested on: Mycobacteroides abscessus; experiment: Antibacterial activity against Mycobacterium abscessus Bamboo harboring inactive clarithromycin-sensitive erm41 C28 sequevar assessed as bacterial growth inhibition incubated for 3 days in 7H9 medium by optical density based method; format: functional; details: 72 h, time 3 day
[18] = tested on: Mycobacteroides abscessus; experiment: Bactericidal activity against Mycobacterium abscessus ATCC 19977 assessed as reduction in viable bacteria at 6.25 uM incubated for 4 days by microplate dilution assay relative to control; format: functional; details: time 4 day
[19] = tested on: Mycobacteroides abscessus; experiment: Bactericidal activity against Mycobacterium abscessus ATCC 19977 assessed as reduction in viable bacteria at 3.13 uM incubated for 4 days by microplate dilution assay relative to control; format: functional; details: time 4 day
Procedure, shortened: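 After 4 days in the microplate dilution assay, 10 µl samples (undiluted or 1:100) were plated on 7H10 with glycerol, ADS and 400 µg/mL hygromycin. Colonies counted after 4 days at 37 °C. Done in triplicate. CFU/mL compared with the inoculum counted before incubation.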

Structure (SMILES) | EC50 (MCF7) | EC50 (HT-29) | EC50 at 72 h [1] | EC50 (HeLa) | MIC90 [3] | MIC90 [5] | Kinetic_solubility [6] | MIC50 [7] | MIC90 [7] | MIC90 [8] | Stability [9] | t1/2 [10] | EC50 (A-375) | MIC90 [11] | EC50 (A2780) | MIC90 [12] | MIC90 [14] | Stability [16] | MIC50 [17] | MIC90 [17] | other results
O=C(N[C@H](Cc1ccccc1)C(=O)Nc1ccccc1N1CCOCC1)c1cccs1 | > 30 µM | > 30 µM | > 30 µM | > 30 µM | > 100 µM | 0.78 µM (≈ 0.34 µg/mL) | 82 µM | 1.56 µM (≈ 0.679 µg/mL) | 12.5 µM (≈ 5.44 µg/mL) | 0.78 µM (≈ 0.34 µg/mL) | Unstable | 1.7 min | > 30 µM | 6.25 µM (≈ 2.72 µg/mL) | > 30 µM | 12.5 µM (≈ 5.44 µg/mL) | 0.78 µM (≈ 0.34 µg/mL) | Stable | 1.7 µM (≈ 0.74 µg/mL) | 4.4 µM (≈ 1.92 µg/mL) | Activity [2]: inactive; MIC90 [4]: 1.2 µM (≈ 0.523 µg/mL); MBC99 [13]: 50 µM (≈ 21.8 µg/mL); MIC90 [15]: 7 µM (≈ 3.05 µg/mL)
O=C(N[C@H](Cc1ccccc1)C(=O)Nc1ccccc1N1CCS(=O)(=O)CC1)c1ccccc1F | > 30 µM | > 30 µM | > 30 µM | > 30 µM | 42 µM (≈ 20.8 µg/mL) | 0.2 µM (≈ 0.0991 µg/mL) | 64 µM | 0.39 µM (≈ 0.193 µg/mL) | 6.25 µM (≈ 3.1 µg/mL) | 0.78 µM (≈ 0.387 µg/mL) | Stable | 1.5 min | > 30 µM | 0.78 µM (≈ 0.387 µg/mL) | > 30 µM | 1.56 µM (≈ 0.773 µg/mL) | 0.05 µM (≈ 0.0248 µg/mL) | Stable | 0.23 µM (≈ 0.114 µg/mL) | 4.3 µM (≈ 2.13 µg/mL) | Activity [18]: 99%; Activity [19]: 95%
